From ChEMBL document CHEMBL1153939, “Novel antagonists of serotonin-4 receptors: synthesis and biological evaluation of pyrrolothienopyrazines” (Bioorg Med Chem, 2009)

Assays:
[1] = biological target: 5-hydroxytryptamine receptor 4 (Cavia porcellus) (UniProt O70528); assay: Displacement of [3H]GR-113808 from 5HT4 receptor in guinea pig striatum membrane at 1 uM; format: cell membranes
How it was run: (§1)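 Guinea pig membranes (15 µg protein/mL) incubated 30 min at 37 °C with 0.6 nM [3H]GR113808 in 50 mM HEPES, pH 7.4, with fixed test concentrations. Nonspecific binding defined with 10 µM serotonin.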

[2] = biological target: 5-hydroxytryptamine receptor 4 (Cavia porcellus) (UniProt O70528); assay: Displacement of [3H]GR-113808 from 5HT4 receptor in guinea pig striatum membrane at 10 nM; format: cell membranes; how it was run: as §1
[3] = biological target: 5-hydroxytryptamine receptor 4 (Homo sapiens, UniProt Q13639); assay: Binding affinity at 5HT4 receptor
5-hydroxytryptamine receptor 4 (Homo sapiens, UniProt Q13639), sequence (Q13639 whole entry): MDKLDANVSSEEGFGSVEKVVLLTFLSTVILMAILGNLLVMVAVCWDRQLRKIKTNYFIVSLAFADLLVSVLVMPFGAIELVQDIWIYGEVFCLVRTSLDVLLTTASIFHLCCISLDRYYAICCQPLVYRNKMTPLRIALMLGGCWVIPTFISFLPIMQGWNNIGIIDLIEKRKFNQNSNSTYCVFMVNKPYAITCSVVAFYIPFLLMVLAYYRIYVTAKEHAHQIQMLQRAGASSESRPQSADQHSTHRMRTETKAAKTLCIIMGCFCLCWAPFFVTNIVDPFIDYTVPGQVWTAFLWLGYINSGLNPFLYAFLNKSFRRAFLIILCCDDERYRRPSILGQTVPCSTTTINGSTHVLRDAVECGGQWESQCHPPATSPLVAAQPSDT

[4] = biological target: T1, 5-hydroxytryptamine receptor 3A (Homo sapiens, UniProt P46098); assay: Binding affinity at 5HT3 receptor
T1 sequence (P46098 whole entry): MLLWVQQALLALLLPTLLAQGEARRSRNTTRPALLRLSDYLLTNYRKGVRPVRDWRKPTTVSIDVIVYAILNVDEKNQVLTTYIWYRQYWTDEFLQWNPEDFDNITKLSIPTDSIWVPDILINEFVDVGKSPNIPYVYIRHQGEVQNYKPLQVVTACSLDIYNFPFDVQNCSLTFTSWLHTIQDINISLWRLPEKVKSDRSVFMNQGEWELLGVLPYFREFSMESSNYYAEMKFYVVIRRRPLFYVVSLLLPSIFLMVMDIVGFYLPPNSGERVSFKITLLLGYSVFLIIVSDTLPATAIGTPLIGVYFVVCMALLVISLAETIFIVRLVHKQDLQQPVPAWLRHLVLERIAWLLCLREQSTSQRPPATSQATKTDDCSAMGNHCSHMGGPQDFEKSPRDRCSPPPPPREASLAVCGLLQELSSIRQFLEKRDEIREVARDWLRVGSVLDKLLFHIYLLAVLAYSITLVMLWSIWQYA

[5] = biological target: 5-hydroxytryptamine receptor 7 (Homo sapiens, UniProt P34969); assay: Displacement of [3H]LSD form human recombinant 5HT7 receptor
5-hydroxytryptamine receptor 7, sequence (P34969 whole entry): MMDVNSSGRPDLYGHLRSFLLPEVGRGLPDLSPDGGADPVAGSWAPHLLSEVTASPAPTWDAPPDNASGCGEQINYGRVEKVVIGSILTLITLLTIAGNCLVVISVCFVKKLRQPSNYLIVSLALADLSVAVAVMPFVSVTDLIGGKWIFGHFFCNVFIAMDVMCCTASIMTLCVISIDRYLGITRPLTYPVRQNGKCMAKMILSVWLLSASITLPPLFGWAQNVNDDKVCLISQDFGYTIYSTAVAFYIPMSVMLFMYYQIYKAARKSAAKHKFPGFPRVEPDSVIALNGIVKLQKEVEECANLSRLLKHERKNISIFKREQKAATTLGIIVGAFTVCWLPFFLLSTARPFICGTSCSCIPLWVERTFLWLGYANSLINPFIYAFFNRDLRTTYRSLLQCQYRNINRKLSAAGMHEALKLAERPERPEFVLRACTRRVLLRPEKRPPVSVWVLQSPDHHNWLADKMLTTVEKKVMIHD
How it was run: (§2)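 Membranes from sf9 cells expressing human 5-HT6 (14 µg/mL) or 5-HT7 (38 µg/mL) incubated 90 min at 27 °C with 2 nM [3H]LSD in 50 mM Tris-HCl containing 10 mM MgSO4 and 0.5 mM EDTA. Nonspecific binding defined with clozapine (10 and 250 µM).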

[6] = biological target: T2, 5-hydroxytryptamine receptor 2C (Homo sapiens, UniProt P28335); assay: Displacement of [3H]mesulergine from human recombinant 5HT2C receptor
T2 sequence (P28335 whole entry): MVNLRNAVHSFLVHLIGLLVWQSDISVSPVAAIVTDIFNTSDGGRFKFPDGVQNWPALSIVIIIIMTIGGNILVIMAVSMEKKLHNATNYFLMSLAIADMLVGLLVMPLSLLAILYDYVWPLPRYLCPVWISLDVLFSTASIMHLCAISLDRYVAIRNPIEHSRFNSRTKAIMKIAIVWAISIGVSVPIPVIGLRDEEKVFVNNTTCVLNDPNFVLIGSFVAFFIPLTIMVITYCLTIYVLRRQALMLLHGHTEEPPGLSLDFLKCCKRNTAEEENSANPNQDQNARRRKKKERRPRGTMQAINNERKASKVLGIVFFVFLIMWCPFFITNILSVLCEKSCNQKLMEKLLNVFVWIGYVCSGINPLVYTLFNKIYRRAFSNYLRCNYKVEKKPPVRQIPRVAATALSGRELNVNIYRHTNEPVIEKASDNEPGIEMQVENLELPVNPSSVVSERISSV

[7] = biological target: 5-hydroxytryptamine receptor 4 (Cavia porcellus, UniProt O70528); assay: Displacement of [3H]GR-113808 from 5HT4 receptor in guinea pig striatum membrane; format: cell membranes; how it was run: as §1
5-hydroxytryptamine receptor 4 (Cavia porcellus, UniProt O70528), sequence (O70528 whole entry): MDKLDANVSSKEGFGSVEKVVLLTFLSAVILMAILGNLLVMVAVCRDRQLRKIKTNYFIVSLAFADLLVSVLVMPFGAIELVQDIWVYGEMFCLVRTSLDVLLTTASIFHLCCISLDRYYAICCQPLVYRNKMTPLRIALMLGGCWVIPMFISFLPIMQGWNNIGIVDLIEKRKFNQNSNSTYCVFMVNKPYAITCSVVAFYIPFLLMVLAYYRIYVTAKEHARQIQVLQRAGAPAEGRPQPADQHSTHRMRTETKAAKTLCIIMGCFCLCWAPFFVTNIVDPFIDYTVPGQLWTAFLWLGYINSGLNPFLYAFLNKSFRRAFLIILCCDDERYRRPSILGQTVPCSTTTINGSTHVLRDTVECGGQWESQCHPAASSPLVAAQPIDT

[8] = biological target: 5-hydroxytryptamine receptor 2A (Homo sapiens, UniProt P28223); assay: Displacement of [3H]ketanserin form human recombinant 5HT2A receptor
5-hydroxytryptamine receptor 2A, sequence (P28223 whole entry): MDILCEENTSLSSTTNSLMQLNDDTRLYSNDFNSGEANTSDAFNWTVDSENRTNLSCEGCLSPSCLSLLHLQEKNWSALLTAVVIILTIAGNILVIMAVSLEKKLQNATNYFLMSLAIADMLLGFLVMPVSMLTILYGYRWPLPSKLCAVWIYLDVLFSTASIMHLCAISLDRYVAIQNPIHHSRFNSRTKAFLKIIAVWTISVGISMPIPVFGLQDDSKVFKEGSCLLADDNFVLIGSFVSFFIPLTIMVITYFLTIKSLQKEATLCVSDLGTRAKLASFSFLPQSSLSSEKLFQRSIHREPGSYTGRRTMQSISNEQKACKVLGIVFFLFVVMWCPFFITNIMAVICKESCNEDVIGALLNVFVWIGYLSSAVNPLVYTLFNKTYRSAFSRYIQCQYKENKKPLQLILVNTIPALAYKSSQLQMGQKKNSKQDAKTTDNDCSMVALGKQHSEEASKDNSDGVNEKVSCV

[9] = biological target: 5-hydroxytryptamine receptor 2B (Homo sapiens, UniProt P41595); assay: Displacement of [3H]mesulergine from human recombinant 5HT2B receptor
5-hydroxytryptamine receptor 2B, sequence (P41595 whole entry): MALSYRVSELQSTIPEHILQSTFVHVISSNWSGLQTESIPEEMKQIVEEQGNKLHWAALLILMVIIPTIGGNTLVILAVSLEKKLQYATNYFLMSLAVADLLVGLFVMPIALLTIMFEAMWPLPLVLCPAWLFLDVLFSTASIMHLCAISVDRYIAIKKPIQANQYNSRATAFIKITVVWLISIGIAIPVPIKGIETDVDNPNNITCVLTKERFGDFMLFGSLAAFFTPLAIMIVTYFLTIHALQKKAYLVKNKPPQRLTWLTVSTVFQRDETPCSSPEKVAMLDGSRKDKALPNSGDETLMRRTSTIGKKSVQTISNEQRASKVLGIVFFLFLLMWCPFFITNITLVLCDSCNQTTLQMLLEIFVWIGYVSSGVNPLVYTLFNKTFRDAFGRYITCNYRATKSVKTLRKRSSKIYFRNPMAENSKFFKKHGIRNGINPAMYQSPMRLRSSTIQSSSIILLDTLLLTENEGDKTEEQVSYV

[10] = biological target: T3, 5-hydroxytryptamine receptor 1A (Homo sapiens, UniProt P08908); assay: Displacement of [3H]8OH-DPAT from human recombinant 5HT1A receptor
T3 sequence (P08908 whole entry): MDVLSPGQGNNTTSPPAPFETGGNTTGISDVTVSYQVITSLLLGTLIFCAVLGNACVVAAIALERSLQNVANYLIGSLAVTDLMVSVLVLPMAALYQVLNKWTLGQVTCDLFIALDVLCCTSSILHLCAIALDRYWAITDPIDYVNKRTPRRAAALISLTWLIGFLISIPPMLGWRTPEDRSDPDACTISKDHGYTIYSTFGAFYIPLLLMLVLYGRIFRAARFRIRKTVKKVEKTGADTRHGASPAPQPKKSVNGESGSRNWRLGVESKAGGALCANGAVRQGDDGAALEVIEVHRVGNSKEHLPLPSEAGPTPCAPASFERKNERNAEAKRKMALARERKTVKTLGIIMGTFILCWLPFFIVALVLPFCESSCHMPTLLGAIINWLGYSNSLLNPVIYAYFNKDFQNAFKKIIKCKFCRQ

[11] = biological target: T1, 5-hydroxytryptamine receptor 3A; assay: Displacement of [3H]granisetron from human recombinant 5HT3 receptor
[12] = biological target: 5-hydroxytryptamine receptor 6 (Homo sapiens, UniProt P50406); assay: Displacement of [3H]LSD form human recombinant 5HT6 receptor; how it was run: as §2
5-hydroxytryptamine receptor 6, sequence (P50406 whole entry): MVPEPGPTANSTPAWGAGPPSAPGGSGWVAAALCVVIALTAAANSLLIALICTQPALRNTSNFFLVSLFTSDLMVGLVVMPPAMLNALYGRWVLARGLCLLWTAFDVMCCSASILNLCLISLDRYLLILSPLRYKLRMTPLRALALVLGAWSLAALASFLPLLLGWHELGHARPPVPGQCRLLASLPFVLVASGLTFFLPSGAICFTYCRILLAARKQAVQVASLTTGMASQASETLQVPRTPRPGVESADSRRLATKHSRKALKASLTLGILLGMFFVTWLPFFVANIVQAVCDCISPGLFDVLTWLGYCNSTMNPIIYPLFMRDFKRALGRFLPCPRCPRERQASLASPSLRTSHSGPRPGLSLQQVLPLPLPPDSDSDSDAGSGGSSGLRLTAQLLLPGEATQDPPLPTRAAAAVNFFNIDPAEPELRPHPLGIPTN

5-hydroxytryptamine receptor 4 (Cavia porcellus), sequence (O70528 whole entry): as the sequence (O70528 whole entry) above

Row | inhibition [1] [%] | inhibition [2] [%] | Ki [7] [nM] | Structure (SMILES) | other results
1 | 7 | 9 |  | CNCCOc1nc2ccsc2n2cccc12 | 
2 |  |  |  | COc1cc(N)c(Cl)cc1C(=O)OCCCN1CCCCC1 | Ki [3]: 31.6 nM; Ki [4]: 2000 nM
3 | 20 | 2 |  | CN(CCOc1nc2ccsc2n2cccc12)Cc1ccccc1 | 
4 | 90 | 18 |  | c1cc2c(OCC3CCCCN3)nc3ccsc3n2c1 (configuration not stated) | 
5 | 100 | 31 | 20.9 | CCCCN1CCC(COc2nc3ccsc3n3cccc23)CC1 | IC50 [5]: > 1000 nM; IC50 [6]: 29500 nM; IC50 [8]: 166 nM; IC50 [9]: 52.5 nM; IC50 [10]: 5250 nM; IC50 [11]: > 10000 nM; IC50 [12]: > 10000 nM
6 | 100 | 20 | 38 | CN1CCC(COc2nc3sccc3n3cccc23)CC1 | 
7 | 26 | 0 |  | c1cc2c(OC3CCNCC3)nc3ccsc3n2c1 | 
8 | 100 | 54 | 11.7 | CCCN1CCC(COc2nc3sccc3n3cccc23)CC1 | 
9 | 100 | 16 | 57.5 | c1cc2c(OCCCCN3CCCCC3)nc3ccsc3n2c1 | 
10 | 100 | 26 | 8.51 | C=CCN1CCC(COc2nc3scc(C)c3n3cccc23)CC1 | 
11 | 100 | 75 | 5.37 | CCCCN1CCC(COc2nc3scc(C)c3n3cccc23)CC1 | 
12 | 90 | 5 | 617 | c1cc2c(OCCC3CCCCN3)nc3ccsc3n2c1 (configuration not stated) | 
13 | 56 | 2 |  | CCC(C)N1CCC(COc2nc3ccsc3n3cccc23)CC1 (configuration not stated) | 
14 | 100 | 30 | 9.55 | CCN1CCC(COc2nc3scc(C)c3n3cccc23)CC1 | 
15 | 100 | 26 | 12.9 | Cc1csc2nc(OCCCN3CCCCC3)c3cccn3c12 | 
16 | 75 | 14 |  | c1cc2c(OCCCN3CCNCC3)nc3ccsc3n2c1 | 
17 | 0 | 0 |  | NCCOc1nc2ccsc2n2cccc12 | 
18 | 100 | 30 | 6.46 | Cc1csc2nc(OCC3CCN(C(C)C)CC3)c3cccn3c12 | 
19 | 82 | 0 |  | CCCCN1CCCC(COc2nc3ccsc3n3cccc23)C1 (configuration not stated) | 
20 | 72 | 0 |  | CCCN1CCCCC1CCOc1nc2ccsc2n2cccc12 (configuration not stated) | 
21 | 38 | 0 |  | c1cc2c(OCCN3CCNCC3)nc3ccsc3n2c1 | 
22 | 50 | 1 |  | CCCCN1CCC(Oc2nc3ccsc3n3cccc23)CC1 | 
23 | 100 | 20 |  | CCCCCN1CCC(COc2nc3scc(C)c3n3cccc23)CC1 | 
24 |  |  |  | CCCCN1CCC(COC(=O)c2cc(Cl)c(N)c3c2OCCO3)CC1 | Ki [3]: 0.0158 nM; Ki [4]: 158 nM
25 |  |  |  | COCCCN1CCC(NC(=O)c2cc(Cl)c(N)c3c2OCC3)CC1 [PRUCALOPRIDE] | Ki [4]: 3980 nM
26 | 66 | 12 |  | CCCCN1CCN(CCOc2nc3ccsc3n3cccc23)CC1 | 
27 | 73 | 5 | 417 | c1cc2c(OCCN3CCCCC3)nc3ccsc3n2c1 | 
28 | 100 | 15 | 74.1 | c1cc2c(OCCCN3CCCC3)nc3ccsc3n2c1 | 

Row | inhibition [1] [%] | inhibition [2] [%] | Ki [7] [nM] | Structure (SMILES) | other results
29 | 100 | 11 |  | Cc1csc2nc(OCC3CCN(Cc4ccccc4)CC3)c3cccn3c12 | 
30 | 60 | 7 |  | c1cc2c(OCCN3CCCC3)nc3ccsc3n2c1 | 
31 |  |  |  | CCCCN1CCC(CNC(=O)c2c3n(c4ccccc24)CCCO3)CC1 [PIBOSEROD] | Ki [4]: > 1000 nM
32 | 99 | 49 | 29.5 | C=CCN1CCC(COc2nc3sccc3n3cccc23)CC1 | 
33 | 100 | 0 | 58.9 | CN1CCC(COc2nc3ccsc3n3cccc23)CC1 | 
34 | 100 | 34 | 16.2 | CCN(CC)CCCCOc1nc2ccsc2n2cccc12 | 
35 |  |  |  | CN1[C@@H]2CC[C@H]1C[C@@H](OC(=O)c1c[nH]c3ccccc13)C2 [TROPISETRON] | Ki [3]: 200 nM
36 |  |  |  | CCCCCNC(=N)N/N=C/c1c[nH]c2ccc(OC)cc12 [TEGASEROD] | Ki [3]: 3.98 nM; Ki [4]: > 10000 nM
37 |  |  |  | CCN(CC)CCOC(=O)c1cc(Cl)c(N)cc1OC | Ki [4]: 126 nM
38 | 74 | 8 |  | c1cc2c(OCC3CCNCC3)nc3ccsc3n2c1 | 
39 | 100 | 13 |  | Cc1csc2nc(OCC3CCN(C)CC3)c3cccn3c12 | 
40 | 18 | 12 |  | c1cc2c(OCCN3CCOCC3)nc3ccsc3n2c1 | 
41 | 13 | 0 |  | c1ccc(CN2CCN(CCOc3nc4ccsc4n4cccc34)CC2)cc1 | 
42 | 99 | 55 | 25.7 | CCCCCN1CCC(COc2nc3ccsc3n3cccc23)CC1 | 
43 | 100 | 38 | 18.2 | CC(C)N1CCC(COc2nc3ccsc3n3cccc23)CC1 | 
44 | 100 | 28 | 11.2 | C=CCCN1CCC(COc2nc3scc(C)c3n3cccc23)CC1 | 
45 | 100 | 56 | 20.9 | CCCCN1CCC(COc2nc3sccc3n3cccc23)CC1 | 
46 | 100 | 30 | 52.5 | c1cc2c(OCCCN3CCCCC3)nc3ccsc3n2c1 | 
47 | 92 | 0 |  | CCN1CCC(COc2nc3sccc3n3cccc23)CC1 | 
48 | 91 | 0 |  | CCCN1CCCC(COc2nc3ccsc3n3cccc23)C1 (configuration not stated) | 
49 | 72 | 0 |  | CCCN1CCN(CCOc2nc3ccsc3n3cccc23)CC1 | 
50 | 95 | 32 | 8.71 | C=CCN1CCC(COc2nc3ccsc3n3cccc23)CC1 | 
51 | 67 | 10 |  | CCCN1CCC(Oc2nc3ccsc3n3cccc23)CC1 | 
52 | 100 | 23 | 37.2 | C=CCCN1CCC(COc2nc3ccsc3n3cccc23)CC1 | 
53 | 100 | 97 | 16.2 | CCCN1CCC(COc2nc3ccsc3n3cccc23)CC1 | 
54 | 100 | 13 | 49 | CCCCCN1CCC(COc2nc3sccc3n3cccc23)CC1 | 
55 | 100 | 18 |  | CCC(C)N1CCC(COc2nc3scc(C)c3n3cccc23)CC1 (configuration not stated) | 

Row | Structure (SMILES) | inhibition [1] [%] | inhibition [2] [%] | Ki [7] [nM] | other results
56 | c1cc2c(OC3CN4CCC3CC4)nc3ccsc3n2c1 (configuration not stated) | 53 | 11 |  | 
57 | c1ccc(CN2CCC(COc3nc4ccsc4n4cccc34)CC2)cc1 | 100 | 0 | 63.1 | 
